Only some compounds are listed: those with a hit (about 2.2% of all), similar ones and a draw of the others.
TRAIL sens C8 = viability loss with TRAIL in NB7+C8 cells, primary screen, TRAIL sensitizer project, cell-based, ATPlite luminescence | actives 1% (n = 360,000) | AID 624354, 2012 | inhibition (viability loss, TRAIL sensitization), % at 10 µM;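 active means compounds causing at least 50% loss of cell viability in the single-dose screen, relative to plate controls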
FLuc inh counter = firefly luciferase enzyme inhibitors, primary screen, artefact control for luciferase-based inhibitor screens, biochemical, luminescence, ATPLite | actives 1.5% (n = 200,000) | AID 1006, 2008 | Luciferin 4-monooxygenase (Photinus pyralis), P08659 | inhibition, % at 10 µM | 10 min;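 active means inhibition above about 50% when tested at 10 µM, limit read from the data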
FLuc act counter = FLuc activators, initial screening, artefact control for FLuc-dependent activation tests, biochemical, ATPlite luminescence; ATPlite luciferase biochemical, 10 min; 0 = ATP-free wells, 1 = DMSO control; activation factor at 10 µM; 200,000 tested, under 10 active; Luciferin 4-monooxygenase (Photinus pyralis), P08659;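 active means luciferase activation factor, scaled between plate controls, of at least 2 with compound at 10 µM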
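Assay system: Luciferase/luciferin detection reagent, cell-free biochemical luciferase assay / Read-out: luciferase activation / Benchmarks: No-ATP low control, compound-free enzyme-plus-ATP high control / Medium: PBS buffer for ATP / Detection: luminescence measurement of luciferase light output / Schedule: 10 min at ambient temperature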
PPC-1+TRAIL kill = compounds killing PPC-1 cancer cells with TRAIL present, primary screen, TRAIL potentiator project, ATPLite luminescence, uHTS. PPC-1 cells + TRAIL, ATPLite viability luminescence. cell killing (% activity), % at 4 µM or 5 µM. actives 0.41% (n = 220,000). AID 1443, 2008;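 active means cell killing above 50% in the first pass at 4 µM, then a duplicate retest at 5 µM averaging 50% or more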
PKD1 inh = inhibitors of human PKD1 kinase, biochemical, fluorescence polarization | Serine/threonine-protein kinase D1 (Homo sapiens), Q15139 | PKD1 kinase fluorescence polarization assay | inhibition, % (concentration not given with the values) | actives 0.056% (n = 200,000) | AID 797, 2007; in the data active means inhibition above about 50%
Target sequence (Q15139 whole entry, looked up): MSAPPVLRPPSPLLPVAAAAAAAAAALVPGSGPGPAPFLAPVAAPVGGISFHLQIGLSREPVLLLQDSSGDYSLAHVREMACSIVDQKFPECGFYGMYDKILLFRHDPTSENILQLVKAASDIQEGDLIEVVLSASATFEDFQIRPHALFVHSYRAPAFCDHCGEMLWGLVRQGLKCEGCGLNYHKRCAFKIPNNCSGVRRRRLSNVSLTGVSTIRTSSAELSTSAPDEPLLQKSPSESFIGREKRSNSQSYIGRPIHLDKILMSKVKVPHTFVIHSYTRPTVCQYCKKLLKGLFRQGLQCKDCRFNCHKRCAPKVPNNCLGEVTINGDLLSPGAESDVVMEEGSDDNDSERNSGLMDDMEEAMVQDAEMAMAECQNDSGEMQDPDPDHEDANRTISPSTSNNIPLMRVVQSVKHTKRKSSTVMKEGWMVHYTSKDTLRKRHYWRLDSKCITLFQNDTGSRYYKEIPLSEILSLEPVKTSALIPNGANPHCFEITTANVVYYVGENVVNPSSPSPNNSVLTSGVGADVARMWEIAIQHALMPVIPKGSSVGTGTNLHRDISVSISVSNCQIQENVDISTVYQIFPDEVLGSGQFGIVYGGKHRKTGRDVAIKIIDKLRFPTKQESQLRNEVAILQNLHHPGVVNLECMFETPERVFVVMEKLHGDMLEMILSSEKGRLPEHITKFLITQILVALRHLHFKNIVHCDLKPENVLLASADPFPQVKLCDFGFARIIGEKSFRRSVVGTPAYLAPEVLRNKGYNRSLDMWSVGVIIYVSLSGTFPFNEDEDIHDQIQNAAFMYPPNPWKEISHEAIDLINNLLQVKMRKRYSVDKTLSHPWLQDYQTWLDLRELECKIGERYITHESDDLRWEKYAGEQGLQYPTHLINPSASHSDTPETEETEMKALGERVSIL
Wee1 degr inh = Wee1 degradation inhibitors, primary screen, cell-based, HeLa, Wee1K328M-luciferase, luminescence; HeLa Luc-Wee1K328M stability; 100% = proteasome inhibitor MG132 effect; reporter increase, % at 5 µM; actives 1.2% (n = 220,000);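 active means activation above the mean of all tested compounds plus 3 SD, set per screening run, cut at about 8.8% in these data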;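 further: cells exposed to compound for 20 h before luminescence read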
A number is an active result; 0 = inactive; - = no result shown.

SMILES	TRAIL sens C8	FLuc inh counter	FLuc act counter	PPC-1+TRAIL kill	PKD1 inh	Wee1 degr inh
COc1cc(NC(=O)C2=C(C)OCCS2)c(Cl)cc1C(=O)NCCN(C)C	0	-	-	-	-	-
Cc1ccc(CC#N)c(-c2c(CC#N)ccc(C)c2C)c1C	0	-	-	-	-	-
CN(C)CCCN(C(=O)c1ccc(S(=O)(=O)N2CCc3ccccc3C2)cc1)c1nc2c(F)cc(F)cc2s1	0	-	-	-	-	-
COc1ccc(-c2cc(-c3ccccc3)c(C#N)c(S(C)(=O)=O)n2)cc1	78	0	0	0	0	0
O=C(Nc1cccnc1)C1Cc2c(-c3cccc(F)c3)ccnc2O1 (stereo not given)	0	-	-	-	-	-
O=C(Nc1ccc2c(c1)OCCO2)c1cccc(Br)c1	0	-	-	-	-	-
COc1cccc(C2=CC(c3cccc(OC)c3OC(F)F)n3nnnc3N2)c1 (stereo not given)	0	0	0	0	0	0
COc1ccc2nc(NC(=O)c3ccccc3[N+](=O)[O-])sc2c1	0	-	-	-	-	-
COc1cccc(/C=N/NC(=O)c2ccc([N+](=O)[O-])cc2Cl)c1O	55	0	0	0	0	0
C=CCNC(=O)CSc1nnc(-c2cccc(S(=O)(=O)N3CCOCC3)c2)o1	0	-	-	-	-	-
CCOc1ccc(NC(=S)NCc2nc3ccccc3[nH]2)cc1	0	0	0	-	0	0
CCCC(=O)Nc1c(-c2ccc(OC)cc2)c(=O)c2ccccc2n1C	0	0	0	0	0	0
CCOc1ccc(NC(=O)NCc2cccnc2)cc1	0	0	0	0	0	0
Nc1cc(=O)[nH]c(SCC(=O)Nc2ccc3c(c2)CCC3)n1	0	0	0	0	0	9.6
O=C(N=c1nc2ccccn2s1)c1ccccc1	83.9	95.2	0	83.5	-	-
Cc1ccc(S(=O)(=O)Cn2nnnc2CN2CCOCC2)cc1	0	0	0	0	0	11
CC1CCc2nc(NC(=O)C3CC3)sc2C1 (stereo not given)	0	0	0	0	0	0
CC1(C)CC2CC(C)(CN2C(=O)COC(=O)CNC(=O)c2ccc(Cl)c(Cl)c2)C1 (stereo not given)	0	0	0	0	0	11
O=C(Cn1ncc(Cl)c(Cl)c1=O)NC1CCCCC1	96.2	-	-	-	-	-
O=C(CSc1nccc(=O)[nH]1)NCc1ccc(Cl)cc1	0	0	0	0	0	9.3
CC1(C)C=C(c2ccc(C=O)s2)CC(C)(C)N1	0	0	0	0	0	0
Cc1cc(NC(=O)c2ccc(C(C)(C)C)cc2)no1	70	-	-	-	-	-
CC(=O)Nc1ccc(N/C=C/C(=O)c2ccco2)cc1	0	0	0	0	0	0
CC(C)=CC(=O)OCC(=O)NC1CCCc2ccccc21 (stereo not given)	0	0	0	0	0	0
OC(c1ccccc1)(c1ccccc1)C1CCN(CCCOc2ccc3c(c2)CCCC3)CC1	65.7	-	-	-	-	-
SMILES	TRAIL sens C8	FLuc inh counter	FLuc act counter	PPC-1+TRAIL kill	PKD1 inh	Wee1 degr inh
Cc1nnc(SCC(=O)Nc2ccccc2NC(=O)CSc2nnc(C)s2)s1	0	0	0	0	0	0
CCC(Cc1c(I)cc(I)c(N)c1I)C(=O)O (stereo not given)	0	-	-	-	-	-
Cc1ccc(C(=O)O/N=C2\CCCc3ccccc32)cc1	0	94	0	0	0	0
Nc1c(-c2ccccc2)cnc2c(-c3ccccc3)cnn12	84	-	-	-	-	-
N#Cc1cnn2c(N)c(-c3ccc(Cl)cc3)cnc12	0	0	0	0	0	0
Cc1cc(C(=O)Nc2cnc3ccccc3c2)ccc1[N+](=O)[O-]	0	0	0	0	0	9.1
Cc1nn(Cc2ccc(Cl)cc2)c2sc(C(=O)OCC(N)=O)cc12	0	0	0	0	0	0
COC(=O)c1c(NC(C)=O)sc(C(=O)Nc2ccccc2)c1C	0	0	0	0	0	9.1
CCc1c(C(=O)NNC(=S)Nc2ccc(S(=O)(=O)Nc3ncccn3)cc2)csc1C	0	-	-	-	-	-
Cc1ccc(/C(N)=N/OC(=O)c2cccc(Cn3cc(C(F)(F)F)ccc3=O)c2)cc1	80.7	-	-	0	-	0
CCC(=O)C1CCCN(C(=O)c2ccc(OC)c(OC3CCN(C(C)=O)CC3)c2)C1 (stereo not given)	0	-	-	-	-	-
OC(CN1CCN(Cc2ccccc2)CC1)c1ccc(F)cc1 (stereo not given)	0	0	0	58	0	0
C=CCc1ccc(O)c(-c2cc(CC=C)ccc2O)c1	0	0	0	0	0	10
O=c1[nH]n(-c2ccc(F)cc2)c2ncccc12	0	0	0	0	0	0
NC(=O)c1cc2cc(Cl)ccc2oc1=Nc1cccc(C(F)(F)F)c1	0	0	0	0	0	0
O=C1OC(c2ccccc2)=C/C1=C/N1CCOCC1	0	0	0	0	0	0
O=C(/C=C\Nc1ccc2c(c1)OCO2)c1ccc(Cl)s1	73	87	0	0	0	0
O=[N+]([O-])c1cc(C(F)(F)F)cc([N+](=O)[O-])c1Sc1n[nH]c(C(F)(F)F)n1	0	-	-	0	-	0
O=C(/C=C/c1c[nH]c2ccccc12)c1ccccc1	0	0	0	0	0	0
Cc1ccc(C(=O)Nc2ccc3c(c2)OCCO3)c(Cl)c1	83	-	-	-	-	-
Cc1ccc(/C=N\NC(=O)c2csnn2)cc1	0	66	0	0	0	0
CCc1cc2c(=O)c(-c3ccc4c(c3)OCCO4)coc2cc1OC(=O)c1ccco1	71	0	0	0	0	0
O=C(/C=C/NNC(=O)c1ccccc1)c1ccc([N+](=O)[O-])cc1	50.4	0	0	0	0	0
O=C1/C(=C/c2cccc(Br)c2)SC(=S)N1CCC(=O)N(CCO)c1ccccc1	0	-	-	-	-	-
O=C(CN1Cc2ccccc2C1=O)Nc1ccc2c(c1)OCCO2	0	-	-	-	-	-
COc1ccc2nc(C)cc(NCc3ccc(F)cc3)c2c1	0	-	-	-	-	-
CCc1ccc(C(=O)COC(=O)c2n[nH]c3ccccc23)cc1	0	63	0	0	0	0
Cc1cc2nc(-c3ccc(NC(=O)C(C)C)cc3)oc2cc1C	0	0	0	0	0	0
C[C@H](CO)N1C[C@H](C)[C@H](CN(C)S(=O)(=O)c2ccccc2)OCc2cnnn2CCCC1=O	0	-	-	-	-	-

Compound activity as filed in PubChem BioAssay.
